Data from ChEMBL document CHEMBL1153610, “Synthesis and antiprotozoal activities of dicationic bis(phenoxymethyl)benzenes, bis(phenoxymethyl)naphthalenes, and bis(benzyloxy)naphthalenes” (Eur J Med Chem, 2009).
The source made the active and inactive calls. The calls are words filed in the database; no cut-off is given here.

Assays:
[1] = Selectivity index, ratio of IC50 for rat L6 cells to IC50 for Trypanosoma brucei rhodesiense STIB900; format: toxicity, cell-based; conditions: read-out: Ratio IC50
[2] = test system: Trypanosoma brucei rhodesiense; experiment: Antitrypanosomal activity against Trypanosoma brucei rhodesiense STIB900 infected NMRI mouse assessed as infection cure rate at 4 mg/kg, ip dosed for 4 days; format: functional, organism-based; design: dose 4 mg/kg
[3] = test system: Trypanosoma brucei rhodesiense; experiment: Antitrypanosomal activity against Trypanosoma brucei rhodesiense STIB900 infected NMRI mouse assessed mean survival time at 4 mg/kg, ip dosed for 4 days; format: functional; conditions: route intraperitoneal
[4] = test system: Trypanosoma brucei rhodesiense; experiment: Antitrypanosomal activity against Trypanosoma brucei rhodesiense STIB900 infected NMRI mouse assessed as infection cure rate at 20 mg/kg, ip dosed for 4 days; format: functional, organism-based; design: dose 20 mg/kg
Summary of the method: (§1)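 Mice infected with T. b. rhodesiense STIB900 were dosed intraperitoneally once daily for 4 days. Outcome was scored as cured/infected animals out of groups of four, plus mean survival days post infection for mice showing parasitemia relapse.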

L6 = experiment: Cytotoxicity against rat L6 cells; format: cell-based
Summary of the method: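 Rat L6 myoblasts served as the cytotoxicity measure. IC50 is the average of duplicate determinations.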

[5] = test system: Trypanosoma brucei rhodesiense; experiment: Antitrypanosomal activity against Trypanosoma brucei rhodesiense STIB900 infected NMRI mouse assessed mean survival time at 20 mg/kg, ip dosed for 4 days; format: functional; conditions: route intraperitoneal
Plasmodium falciparum = experiment: Antimalarial activity against chloroquine-resistant Plasmodium falciparum K1; format: functional, organism-based
[6] = test system: Trypanosoma brucei rhodesiense; experiment: Antitrypanosomal activity against Trypanosoma brucei rhodesiense STIB900; format: functional, organism-based
Leishmania donovani = experiment: Antileishmanial activity against Leishmania donovani MHOM/SD/62/1S-CL2D amastigotes; format: functional, organism-based
Summary of the method: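 IC50 taken as the average of duplicate determinations against L. donovani.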

[7] = Selectivity index, ratio of IC50 for rat L6 cells to IC50 for Leishmania donovani MHOM/SD/62/1S-CL2D amastigotes; format: toxicity, cell-based; conditions: read-out: Ratio IC50
[8] = Selectivity index, ratio of IC50 for rat L6 cells to IC50 for chloroquine-resistant Plasmodium falciparum K1; format: toxicity, cell-based; conditions: read-out: Ratio IC50
[9] = test system: Trypanosoma brucei rhodesiense; experiment: Antitrypanosomal activity against Trypanosoma brucei rhodesiense STIB900 infected NMRI mouse assessed mean survival time at 100 mg/kg, po dosed for 4 days; format: functional
Mus musculus = experiment: Toxicity in ip dosed NMRI mouse infected with Trypanosoma brucei rhodesiense STIB900; format: organism-based; conditions: in vivo
[10] = test system: Trypanosoma brucei rhodesiense; experiment: Antitrypanosomal activity against Trypanosoma brucei rhodesiense STIB900 infected NMRI mouse assessed mean survival time at 10 mg/kg, ip dosed for 4 days; format: functional; conditions: route intraperitoneal
[11] = test system: Trypanosoma brucei rhodesiense; experiment: Antitrypanosomal activity against Trypanosoma brucei rhodesiense STIB900 infected NMRI mouse assessed as infection cure rate at 5 mg/kg, ip dosed for 4 days; format: functional, organism-based; design: dose 5 mg/kg; summary of the method: as §1
[12] = test system: Trypanosoma brucei rhodesiense; experiment: Antitrypanosomal activity against Trypanosoma brucei rhodesiense STIB900 infected NMRI mouse assessed mean survival time at 5 mg/kg, ip dosed for 4 days; format: functional; conditions: route intraperitoneal
[13] = test system: Trypanosoma brucei rhodesiense; experiment: Antitrypanosomal activity against Trypanosoma brucei rhodesiense STIB900 infected NMRI mouse assessed as infection cure rate at 100 mg/kg, po dosed for 4 days; format: functional, organism-based; design: dose 100 mg/kg
Summary of the method: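 Mice infected with T. b. rhodesiense STIB900 received oral doses once daily for 4 days. Cure was scored as cured/infected animals, with mean survival days post infection for relapsing mice.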

[14] = test system: Trypanosoma brucei rhodesiense; experiment: Antitrypanosomal activity against Trypanosoma brucei rhodesiense STIB900 infected NMRI mouse assessed as infection cure rate at 10 mg/kg, ip dosed for 4 days; format: functional, organism-based; design: dose 10 mg/kg; summary of the method: as §1

| Structure (SMILES) | selectivity ratio [1] | Activity [2] | Survival [3] [days] | Activity [4] | IC50 (L6) [nM] | Survival [5] [days] | IC50 (Plasmodium falciparum) [nM] | IC50 [6] [nM] | IC50 (Leishmania donovani) [nM] | selectivity ratio [7] | selectivity ratio [8] | Survival [9] [days] | Activity (Mus musculus) | Survival [10] [days] | Activity [11] | Survival [12] [days] | Activity [13] | Activity [14] |
| --- | --- | --- | --- | --- | --- | --- | --- | --- | --- | --- | --- | --- | --- | --- | --- | --- | --- | --- |
| Nc1nc(N)nc(Nc2ccc([As]3SCC(CO)S3)cc2)n1 (stereo unspecified) [MELARSOPROL] | 1220 | Active | >60 |  |  |  |  |  |  |  |  |  |  |  |  |  |  |  |
| N=C(N)c1cccc(OCc2ccc(COc3cccc(C(=N)N)c3)cc2)c1 | 103 |  |  | inactive | 8020 | 19.5 | 67.7 | 77.8 | > 200000 | < 0.0401 | 119 |  |  |  |  |  |  |  |
| N=C(NO)c1ccc(OCc2cccc(COc3ccc(C(=N)NO)cc3)c2)cc1 | < 0.104 |  |  |  | 6530 |  | > 10400 | > 62600 | > 100000 | < 0.0653 | < 0.628 | >38.3 |  |  |  |  |  |  |
| c1cc(COc2ccc(C3=NCCN3)cc2)ccc1COc1ccc(C2=NCCN2)cc1 | 79.5 |  |  | inactive | 30200 | 15 | 18 | 380 | 1900 | 15.9 | 1680 |  |  |  |  |  |  |  |
| N=C(N)c1cccc(OCc2ccccc2COc2cccc(C(=N)N)c2)c1 | 602 |  |  |  | 84600 |  | 109 | 140 | 5500 | 15.4 | 775 |  | Toxic | >27.3 |  |  |  |  |
| N=C(N)c1ccc(COc2ccc3cc(OCc4ccc(C(=N)N)cc4)ccc3c2)cc1 |  |  |  |  | 19300 |  |  | 2360 | 7120 |  |  |  |  |  |  |  |  |  |
| CC(C)NC(=N)c1ccc(OCc2ccccc2COc2ccc(C(=N)NC(C)C)cc2)cc1 | 97 |  |  |  | 163000 |  | 10.9 | 1680 | 11700 | 14 | 15000 |  |  |  |  |  |  |  |
| c1cc(OCc2ccc(COc3cccc(C4=NCCN4)c3)cc2)cc(C2=NCCN2)c1 | 13.9 |  |  |  | 19800 |  | 113 | 1420 | > 200000 | < 0.099 | 175 |  |  |  |  |  |  |  |
| CC(C)NC(=N)c1cccc(OCc2ccccc2COc2cccc(C(=N)NC(C)C)c2)c1 | > 126 |  |  |  | > 162000 |  | 111 | 1280 | > 30000 | < 5.41 | > 1470 |  |  |  |  |  |  |  |
| N=C(N)c1ccc(OCc2cc(COc3ccc(C(=N)N)cc3)c3ccccc3c2)cc1 | 212 |  |  | inactive | 68800 | 12 | 55.1 | 325 |  |  | 1250 |  |  |  |  |  |  |  |
| CC(C)NC(=N)c1ccc(OCc2ccc(COc3ccc(C(=N)NC(C)C)cc3)cc2)cc1 | > 2230 |  |  |  | > 167000 |  | 17 | 74.8 | 7990 | > 20.9 | > 9820 |  | Toxic |  | inactive | 17 |  |  |
| N=C(N)c1ccc(OCCCCCOc2ccc(C(=N)N)cc2)cc1 [PENTAMIDINE] |  |  |  | inactive |  | 42.8 |  |  |  |  |  |  |  |  |  |  |  |  |
| CC(C)NC(=N)c1ccc(OCc2ccc(COc3ccc(C(=N)NC(C)C)cc3)c3ccccc23)cc1 | 134 |  |  |  | 41800 |  | 66.9 | 313 | 9730 | 4.29 | 625 |  |  |  |  |  |  |  |
| CONC(=N)c1ccc(OCc2cccc(COc3ccc(C(=N)NOC)cc3)c2)cc1 | > 1.11 |  |  |  | > 33600 |  | > 9720 | 30400 | > 100000 | < 0.336 | > 3.46 | 6 |  |  |  |  | inactive |  |
| N=C(N)c1cccc(OCc2cccc(COc3cccc(C(=N)N)c3)c2)c1 | 1360 |  |  |  | 64200 |  | 19.1 | 47.3 |  |  | 3360 |  |  |  | inactive | 17 |  |  |
| N=C(N)c1ccc(OCc2ccc(COc3ccc(C(=N)N)cc3)cc2)cc1 | 600 |  |  | inactive | 12400 | 32 | 64 | 20.7 | 1320 | 9.4 | 194 |  |  |  |  |  |  |  |
| N=C(NO)c1cccc(OCc2cccc(COc3cccc(C(=N)NO)c3)c2)c1 | 1.12 |  |  |  | 8600 |  | 2090 | 7710 | > 50000 | < 0.172 | 4.12 | 14.5 |  |  |  |  | inactive |  |
| N=C(N)c1ccc(OCc2ccccc2COc2ccc(C(=N)N)cc2)cc1 | 209 |  |  | inactive | 30100 | 13.5 | 153 | 144 | 3820 | 7.87 | 197 |  |  |  |  |  |  |  |
| CC(C)NC(=N)c1cccc(OCc2ccc(COc3cccc(C(=N)NC(C)C)c3)cc2)c1 | 72.4 |  |  |  | 87000 |  | 47.4 | 1200 | 14800 | 5.89 | 1830 |  |  |  |  |  |  |  |
| N=C(N)c1ccc(OCc2cccc(COc3ccc(C(=N)N)cc3)c2)cc1 | 4350 |  |  |  | 9140 |  | 25.6 | 2.1 | 3260 | 2.8 | 357 |  |  | >35.5 |  |  |  |  |
| c1ccc(COc2ccc(C3=NCCN3)cc2)c(COc2ccc(C3=NCCN3)cc2)c1 | 168 |  |  |  | 109000 |  | 10.4 | 647 | 3660 | 29.8 | 10500 |  |  |  |  |  |  |  |
| N=C(N)c1ccc(-c2ccc(-c3ccc(C(=N)N)cc3)o2)cc1 [FURAMIDINE] |  |  |  |  |  |  |  | 3.2 |  |  |  |  |  |  |  |  |  |  |
| c1cc(COc2ccc(C3=NCCN3)cc2)cc(COc2ccc(C3=NCCN3)cc2)c1 | 2670 |  |  | inactive | 123000 | 22.8 | 18 | 46.2 | 3990 | 30.9 | 6860 |  |  |  |  |  |  |  |
| CC(C)NC(=N)c1ccc(OCc2cccc(COc3ccc(C(=N)NC(C)C)cc3)c2)cc1 | > 2490 |  |  |  | > 169000 |  | 3.6 | 68 | 7270 | > 23.2 | > 46900 |  |  | >60 | Active | >51.5 |  | Active |
| c1cc(OCc2ccccc2COc2cccc(C3=NCCN3)c2)cc(C2=NCCN2)c1 | 2.75 |  |  |  | 66500 |  | 362 | 24200 | > 100000 | < 0.665 | 184 |  |  |  |  |  |  |  |
| N=C(N)c1ccc(OCc2ccc(COc3ccc(C(=N)N)cc3)c3ccccc23)cc1 | 121 |  |  |  | 28300 |  | 126 | 234 |  |  | 224 |  |  |  |  |  |  |  |
